Measured values published in ChEMBL document CHEMBL4699419, “Antileishmanial assessment of isoxazole derivatives against L. donovani” (RSC Med Chem, 2020).
Active and inactive are the calls of the source. The rule behind the calls is not given here.

Legend:
Leishmania donovani [1] = test: (§1) Antileishmanial activity against Leishmania donovani amastigotes infected in golden hamster assessed as reduction in parasite burden in spleen at 50 mg/kg, ip initiated after 2 days of pre-treatment biopsy administered for 5 days and measured on day 28 by giemsa staining based assay relative to control; assay type: functional; settings: for inhibition: time 28.0 day; for inhibition in vivo at 50 mg/kg: 672 h, time 28 day
How it was run: (§2)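 Male inbred golden hamsters, 40–45 g, infected with L. donovani. Animals with +1 infection on pre-treatment spleen biopsy randomized, five per group. Intraperitoneal dosing in a vehicle of 10% Tween-80/ethanol (70:30) in ddH2O, 10% final, began 2 days after biopsy and ran 5 consecutive days; vehicle-only controls. Giemsa-stained spleen biopsies taken on day 7 or 28; percentage inhibition computed from initial, treated and untreated-control amastigote counts.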

[2] = Cytotoxicity against mouse J774A1 cells assessed as reduction in cell viability incubated for 48 hrs by MTT assay; assay type: cell-based, J774.A1
How it was run: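 J774A.1 macrophages, 0.2 × 10^6 per well, incubated overnight at 37 °C in 5% CO2, then exposed to compounds in DMSO for 48 h, with DMSO dilutions as controls. Viability read by MTT formazan at 600 nm. CC50 = 50% viability reduction versus medium-only cells, from probit regression; three independent experiments.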

[3] = Selectivity index, ratio of CC50 for mouse J774.A1 cells to IC50 for amastigote form of Leishmania donovani MHOM/IN/80/Dd8; assay type: toxicity; settings: read-out: Ratio CC50/IC50
How it was run: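 Macrophages infected at a 1:10 ratio with stationary promastigotes, then treated 72 h at 37 °C; luminescence read with Steady-Glo. IC50 values from probit analysis.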

Leishmania donovani [4] = test: as §1, with “7” for “28”; assay type: functional; settings: for inhibition: time 7.0 day; for inhibition in vivo at 50 mg/kg: 168 h, time 7 day; how it was run: as §2
Leishmania donovani [5] = test: Antileishmanial activity against Leishmania donovani MHOM/IN/80/Dd8 promastigotes harboring luciferase reporter gene infected in mouse J774 cells assessed as inhibition of amastigote growth incubated for 72 hrs by Steady-Glo luminescence assay; assay type: functional, organism-based; settings: Leishmania donovani, MHOM/IN/80/Dd8, J774, 72 h; read-out: IC50
How it was run: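 J774A.1 mouse macrophages (2 × 10^5 per well, RPMI-1640 + 10% FCS, 37 °C CO2) infected after 24 h with stationary-phase luciferase-transgenic promastigotes at 1:10 macrophage:parasite; compounds in complete medium for 72 h at 37 °C. Medium swapped for PBS, Steady-Glo added, luminescence read; % inhibition vs untreated control RLU. IC50 by Probit log dose/response regression, three independent experiments.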

Leishmania donovani [6] = test: Antileishmanial activity against late log phase promastigote stage of Leishmania donovani MHOM/IN/80/Dd8 harboring luciferase reporter gene incubated for 72 hrs by Steady-Glo luminescence assay; assay type: functional, organism-based; settings: Leishmania donovani, MHOM/IN/80/Dd8, 72 h; read-out: IC50
How it was run: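 Luciferase-transfected promastigotes kept at 25 ± 1 °C in medium 199 + 10% heat-inactivated FCS + G418 (20 μg ml–1). Late-log cells (5 × 10^5 per well) grown 72 h with graded compound concentrations from DMSO, DMSO dilution controls. Aliquot mixed 1:1 with Steady-Glo, luminescence (RLU) read; % inhibition vs control. IC50 by Probit regression, three independent experiments.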

Leishmania amazonensis [7] = test: Antileishmanial activity against promastigote form of Leishmania amazonensis; assay type: functional, organism-based
Leishmania amazonensis [8] = test: Antileishmanial activity against intracellular amastigote stage of Leishmania amazonensis; assay type: functional, organism-based
[9] = Cmax in golden hamster at 100 mg/kg, po measured upto 24 hrs by LC/MS-MS analysis; assay type: ADME, organism-based, Mesocricetus auratus; parameters: route oral, dose 100 mg/kg, time <=24; settings: in vivo
How it was run: (§3)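 Male Syrian hamsters, three per group; single oral dose of 100 mg kg–1 as a suspension in 0.5% sodium carboxymethylcellulose. Plasma concentrations followed over 24 h by LC–MS/MS with electrospray ionization. Parameters derived by non-compartmental analysis; mean ± SD of n = 3.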

[10] = Half life in golden hamster at 100 mg/kg, po measured upto 24 hrs by LC/MS-MS analysis; assay type: ADME, organism-based, Mesocricetus auratus; settings: in vivo; how it was run: as §3
[11] = Drug metabolism in golden hamster at 100 mg/kg, po measured upto 24 hrs by LC/MS-MS analysis; assay type: ADME, organism-based, Mesocricetus auratus; settings: in vivo
[12] = Tmax in golden hamster at 100 mg/kg, po measured upto 24 hrs by LC/MS-MS analysis; assay type: ADME, organism-based, Mesocricetus auratus; settings: in vivo; how it was run: as §3
Leishmania donovani [13] = test: as §1, with “100” for “50”, “po” for “ip”, “7” for “28”; assay type: functional; settings: 168 h, time 7 day
How it was run: (§4)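 Male inbred golden hamsters, 40–45 g, infected with L. donovani. Animals with +1 infection on pre-treatment spleen biopsy (5–15 amastigotes/100 spleen cell nuclei) randomized, five per group. Oral dosing in 5% carboxymethyl cellulose vehicle began 2 days after biopsy and ran 5 consecutive days; vehicle-only infected controls. Giemsa-stained spleen biopsies taken on day 7 or 28 after the last dose; PI = 100 – [ANAT × 100/(INAT × TIUC)].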

[14] = AUC (0 to infinity) in golden hamster at 100 mg/kg, po measured upto 24 hrs by LC/MS-MS analysis; assay type: ADME, organism-based, Mesocricetus auratus; parameters: route oral, dose 100 mg/kg, time <=24; settings: in vivo; how it was run: as §3
[15] = MRT in golden hamster at 100 mg/kg, po measured upto 24 hrs by LC/MS-MS analysis; assay type: ADME, organism-based, Mesocricetus auratus; settings: in vivo; how it was run: as §3
Leishmania donovani [16] = test: as §1, with “100” for “50”, “po” for “ip”; assay type: functional; settings: 672 h, time 28 day; how it was run: as §4
Leishmania amazonensis [17] = test: Antileishmanial activity against intracellular amastigote stage of Leishmania amazonensis (IFLA/BR/1967/PH8 strain) assessed as reduction in parasite viability incubated for 24 hrs by Neubauer chamber cell counting method; assay type: functional, organism-based; settings: IFLA/BR/1967/PH8, 24 h
Leishmania amazonensis [18] = test: Antileishmanial activity against promastigote form of Leishmania amazonensis (IFLA/BR/1967/PH8 strain) assessed as reduction in parasite viability incubated for 72 hrs by MTT assay; assay type: functional, organism-based; settings: IFLA/BR/1967/PH8, 72 h
Leishmania donovani [19] = test: as §1, with “30” for “50”, “po” for “ip”, “7” for “28”; assay type: functional; settings: 168 h, time 7 day; how it was run: as §4
Leishmania donovani [20] = test: as §1, with “30” for “50”, “po” for “ip”; assay type: functional; settings: 672 h, time 28 day; how it was run: as §4

SMILES | CC50 at 48 h [2] [µM] | selectivity ratio [3] | IC50 (Leishmania donovani [5]) [µM] | IC50 (Leishmania donovani [6]) [µM] | inhibition in vivo at 50 mg/kg (Leishmania donovani [1]) [%] | inhibition in vivo at 50 mg/kg (Leishmania donovani [4]) [%] | other results
COC(=O)c1c(NCCNc2ccnc3cc(Cl)ccc23)noc1-c1ccc([N+](=O)[O-])cc1 | 3.79 | 4.16 | 0.91 | 1.87 | – | – | inhibition (Leishmania donovani [1]): inactive; inhibition (Leishmania donovani [4]): inactive
COC(=O)c1c(NCCCNc2ccnc3cc(Cl)ccc23)noc1-c1ccc(Cl)cc1Cl | 31.1 | 9.67 | 3.21 | 3.82 | 9.23 | 62 | –
COc1cc(-c2cc(-c3cc(OC)c(OC)c(OC)c3)on2)cc(OC)c1OC | – | – | – | – | – | – | IC50 (Leishmania amazonensis [7]): 18.3 µM; IC50 (Leishmania amazonensis [8]): 2.9 µM
COC(=O)c1c(NCc2ccc(C(C)(C)C)cc2)noc1-c1cc2c(cc1[N+](=O)[O-])OCO2 | 7.49 | 14 | 0.54 | 2.14 | 28.6 | 71.1 | Cmax [9]: 15.4 ng/mL; half-life [10]: 3.78 h; Drug metabolism [11]: Metabolite_Detected; Tmax [12]: 3 h; inhibition in vivo at 100 mg/kg (Leishmania donovani [13]): 69.5%; AUC(0-inf) [14]: 149 ng·h/mL; MRT [15]: 9.53 h; inhibition in vivo at 100 mg/kg (Leishmania donovani [16]): 12.7%
COC(=O)c1c(NCc2ccc(Cl)cc2)noc1-c1ccc(Cl)cc1Cl | 176 | 56.6 | 3.1 | 14.1 | – | 29.2 | inhibition (Leishmania donovani [1]): inactive
COC(=O)c1c(NCc2ccccc2)noc1-c1ccc([N+](=O)[O-])cc1 | 85.4 | 6.16 | 13.8 | 3.9 | 75.2 | 44 | –
COC(=O)c1c(NCc2ccc(Cl)cc2)noc1-c1cc2c(cc1[N+](=O)[O-])OCO2 | 33 | 7 | 4.59 | 15.5 | 2.08 | 13.5 | –
COC(=O)c1c([N+](=O)[O-])noc1-c1ccccc1F | – | 2.19 | 16.1 | 2.87 | – | 36 | inhibition (Leishmania donovani [1]): inactive
O=[N+]([O-])c1ccc(-c2cc(-c3ccc(CCl)cc3)on2)o1 | – | – | – | – | – | – | IC50 (Leishmania amazonensis [17]): 0.6 µM; IC50 (Leishmania amazonensis [18]): 3.5 µM
COC(=O)c1c(NCCNc2ccnc3cc(Cl)ccc23)noc1-c1ccc(Cl)cc1Cl | 3.45 | 4.05 | 0.85 | 1.86 | – | 19.3 | inhibition (Leishmania donovani [1]): inactive
COC(=O)c1c([N+](=O)[O-])noc1-c1ccc(Cl)cc1Cl | 19.7 | 4.49 | 4.38 | 1.82 | 29 | 39.5 | –
COC(=O)c1c(NCCCCNc2ccnc3cc(Cl)ccc23)noc1-c1ccccc1[N+](=O)[O-] | 77.7 | 8.99 | 8.63 | 1.95 | – | – | inhibition (Leishmania donovani [1]): inactive; inhibition (Leishmania donovani [4]): inactive
COC(=O)c1c([N+](=O)[O-])noc1-c1cc2c(cc1[N+](=O)[O-])OCO2 | 113 | 6.51 | 17.4 | 0.67 | 71.2 | 36 | inhibition in vivo at 100 mg/kg (Leishmania donovani [13]): 48.4%; inhibition in vivo at 100 mg/kg (Leishmania donovani [16]): 66%
O=C(c1c([N+](=O)[O-])noc1-c1ccc([N+](=O)[O-])cc1)N1CCOCC1 | 66 | 4.22 | 15.6 | 2.71 | – | – | –
CCCCCCCCCCCCCCCCOP(=O)([O-])OCC[N+](C)(C)C [MILTEFOSINE] | 53.3 | 5.76 | 9.25 | 2.52 | – | – | inhibition in vivo at 30 mg/kg (Leishmania donovani [19]): 97.3%; inhibition in vivo at 30 mg/kg (Leishmania donovani [20]): 98.4%
COc1cc(-c2cc(-c3ccc4c(c3)OCO4)no2)cc(OC)c1OC | – | – | – | – | – | – | IC50 (Leishmania amazonensis [7]): 18.3 µM; IC50 (Leishmania amazonensis [8]): 2.9 µM
O=C(NCc1cccc(Cl)c1Cl)c1c([N+](=O)[O-])noc1-c1ccc(Cl)cc1Cl | 81.8 | 58 | 1.41 | 3.49 | – | – | –
O=C(NCc1ccc(F)cc1)c1c([N+](=O)[O-])noc1-c1ccc(Cl)cc1Cl | 86.4 | 1.7 | 50.6 | 2.46 | – | – | –
COC(=O)c1c(NCc2ccc(OC)cc2OC)noc1-c1ccc(Cl)cc1Cl | 32.1 | 6 | 5.48 | 8.34 | 38 | 50.9 | –
COC(=O)c1c(NCCNc2cc(C(F)(F)F)nc3c(C(F)(F)F)cccc23)noc1-c1ccc([N+](=O)[O-])cc1 | 73 | 4.03 | 18.1 | 10.1 | – | – | –
COC(=O)c1c(NCCCCNc2ccnc3cc(Cl)ccc23)noc1-c1cc2c(cc1[N+](=O)[O-])OCO2 | 67.7 | 7.97 | 8.49 | 4.5 | 4.38 | 20 | –
COC(=O)c1c([N+](=O)[O-])noc1-c1ccccc1Cl | 80 | 4.82 | 16.6 | 2.72 | – | – | –
